Reference: ChEMBL document CHEMBL1122066, “Arylhydroxamic acid N,O-acyltransferase substrates. Acetyl transfer and electrophile generating activity of N-hydroxy-N-(4-alkyl-, 4-alkenyl-, and 4-cyclohexylphenyl)acetamides” (J Med Chem, 1982)

Assays:
[1] = system: arylhydroxamic acid N,O-acyltransferase (Mesocricetus auratus); assay: Tested for its arylhydroxamic acid N,O-Acyltransferase (AHAT) catalyzed transacetylation of aminoazobenzene with partially purified hepatic enzyme in hamster; design: Rate: unit not given here
Rattus norvegicus [2] = species on record: Rattus norvegicus; assay: Tested for its arylhydroxamic acid N,O-Acyltransferase (AHAT) catalyzed transacetylation of aminoazobenzene with partially purified hepatic enzyme in rat; type: functional
Summary of the method: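 Rat liver AHAT came from 105000g cytosol, partially purified 2- to 3-fold by ammonium sulfate. It was assayed at 1.0 mg/mL protein in pH 7.0 pyrophosphate/1 mM DTT/KCl with hydroxamic acid (1.0 mM) and AAB (0.15 mM) for 5 min at 37 °C in air. The reaction was stopped with TCA/EtOH and read at 497 nm, with a heat-denatured enzyme control. Rates are mean ± SE, N = 3–4, run in triplicate.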

Rattus norvegicus [3] = species on record: Rattus norvegicus; assay: Aminoazobenzene transacetylation inhibition by partially purified hepatic enzyme using N-ethyl maleimide as inhibitor (1.0 mM) in rat; type: functional
Summary of the method: (§1)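 Rat or hamster liver cytosol (105000g supernatant), partially purified by ammonium sulfate fractionation, was incubated 5 min with the sulfhydryl reagent (1.0 mM). AAB transacetylation was then run in pH 7.0 pyrophosphate/1 mM DTT at 37 °C with hydroxamic acid donor (1.0 mM final) and AAB (0.15 mM final). It was stopped with TCA/EtOH and read at 497 nm. Values are % inhibition, means of 2–3 triplicate experiments.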

[4] = system: arylhydroxamic acid N,O-acyltransferase (Mesocricetus auratus); assay: Tested for its arylhydroxamic acid N,O-Acyltransferase (AHAT) catalyzed transacetylation of aminoazobenzene with hamster hepatic enzyme after dialysis
[5] = system: arylhydroxamic acid N,O-acyltransferase (Mesocricetus auratus); assay: Tested for its arylhydroxamic acid N,O-Acyltransferase (AHAT) catalyzed transacetylation of aminoazobenzene with hamster hepatic enzyme before dialysis
Rattus norvegicus [6] = species on record: Rattus norvegicus; assay: Aminoazobenzene transacetylation inhibition by partially purified hepatic enzyme using 4-chloro mercuri benzenesulfonate as inhibitor (1.0 mM) in rat; type: functional
Summary of the method: as §1

Cricetinae gen. sp. [7] = assay: Aminoazobenzene transacetylation inhibition by partially purified hepatic enzyme using 4-chloro mercuri benzenesulfonate as inhibitor (1.0 mM) in hamster; type: functional; details: Cricetulus griseus
Summary of the method: as §1

Cricetinae gen. sp. [8] = assay: Aminoazobenzene transacetylation inhibition by partially purified hepatic enzyme using iodo acetamide as inhibitor (1.0 mM) in hamster; details: at 1 mM
Cricetinae gen. sp. [9] = assay: Aminoazobenzene transacetylation inhibition by partially purified hepatic enzyme using N-ethyl maleimide as inhibitor (1.0 mM) in hamster; type: functional; details: Cricetulus griseus
Summary of the method: as §1

Rattus norvegicus [10] = species on record: Rattus norvegicus; assay: Aminoazobenzene transacetylation inhibition by partially purified hepatic enzyme using iodo acetamide as inhibitor (1.0 mM) in rat; type: functional
Summary of the method: as §1

Cricetulus griseus = species on record: Cricetulus griseus; assay: Tested for its arylhydroxamic acid N,O-Acyltransferase (AHAT) catalyzed transacetylation of aminoazobenzene with hamster hepatic enzyme after dialysis; type: functional
Summary of the method: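 Hamster enzyme (partially purified by ammonium sulfate) was preincubated 20 min at 37 °C in air with the hydroxamic acid; controls had ethanol only. It was then dialyzed 6 h at 4 °C against N2-sparged pH 7.0 pyrophosphate/1 mM DTT/2% EtOH with three buffer changes. Portions taken before and after dialysis were assayed with AAB plus the same hydroxamic acid for 5 or 8 min, read at 497 nm. Rates are nmol/mg/min, mean of two triplicate experiments.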

Cricetinae gen. sp. [11] = assay: Aminoazobenzene transacetylation inhibition by partially purified hepatic enzyme using iodo acetamide as inhibitor (1.0 mM) in hamster; type: functional; details: Cricetulus griseus
Summary of the method: as §1

Row | Rate [1] | Rate (Rattus norvegicus [2]) [nmol/min/mg] | Structure (SMILES) | further results
1 | 13.1 | 5.7 | CC(=O)N(O)c1ccc(C=C(C)C)cc1 | 
2 | 8.8 | 4.7 | CCCCc1ccc(N(O)C(C)=O)cc1 | 
3 | 3.5 | 2.1 | CCc1ccc(N(O)C(C)=O)cc1 | 
4 | 5.3 | 3.1 | CCCc1ccc(N(O)C(C)=O)cc1 | 
5 | 13 | 5.9 | C/C=C/c1ccc(N(O)C(C)=O)cc1 | 
6 | 0.6 | 0.2 | CC(=O)N(O)c1ccccc1 | 
7 | 13.8 | 5.2 | CCCCCc1ccc(N(O)C(C)=O)cc1 | 
8 | 2.1 | 1.1 | CC(=O)N(O)c1ccc(C)cc1 | 
9 | 6.6 | 3.3 | C=Cc1ccc(N(O)C(C)=O)cc1 | 

Row | Structure (SMILES) | Rate [1] | Rate (Rattus norvegicus [2]) [nmol/min/mg] | further results
10 | CC(=O)N(O)c1ccc(C2CCCCC2)cc1 |  | 4.7 | inhibition (Rattus norvegicus [3]; at 1 mM): 100%; Rate (mg of protein) [4]: 1.7; Rate (mg of protein) [5]: 3.2; Rate (mg of protein) [1]: 9.4; inhibition (Rattus norvegicus [6]; at 1 mM): 100%; inhibition (Cricetinae gen. sp. [7]; at 1 mM): 100%; inhibition (Cricetinae gen. sp. [8]): 100%; inhibition (Cricetinae gen. sp. [9]; at 1 mM): 96%; inhibition (Rattus norvegicus [10]; at 1 mM): 99%
11 | CC(=O)N(O)c1ccc(-c2ccccc2)cc1 | 22.4 | 5.8 | inhibition (Rattus norvegicus [3]): 92%; Rate (mg of protein) [5]: 6.3; Rate (mg of protein) (Cricetulus griseus): 6.9; inhibition (Rattus norvegicus [6]): 100%; inhibition (Cricetinae gen. sp. [7]): 100%; inhibition (Cricetinae gen. sp. [9]): 100%; inhibition (Cricetinae gen. sp. [11]): 100%; inhibition (Rattus norvegicus [10]): 95%
